Laboratory results from ChEMBL document CHEMBL4382192, “Discovery of a potent dual ALK and EGFR T790M inhibitor” (Eur J Med Chem, 2017).

Legend:
[1] = molecular target: Ribosomal protein S6 kinase alpha-1 (Homo sapiens) (UniProt Q15418); assay: Binding affinity to wild-type human partial length N-terminal RSK1 Kinase domain 1 (M1 to E388 residues) expressed in bacterial expression system assessed as residual binding level at 1 uM by Kinomescan method relative to control
[2] = molecular target: Microtubule-associated serine/threonine-protein kinase 1 (Homo sapiens) (UniProt Q9Y2H9); assay: Binding affinity to wild-type human partial length MAST1 (S346 to V730 residues) expressed in mammalian expression system assessed as residual binding level at 1 uM by Kinomescan method relative to control
[3] = molecular target: Glycogen synthase kinase-3 alpha (Homo sapiens) (UniProt P49840); assay: Binding affinity to wild-type human full length GSK3A (M1 to S483 residues) expressed in bacterial expression system assessed as residual binding level at 1 uM by Kinomescan method relative to control
Sequence of Glycogen synthase kinase-3 alpha (Homo sapiens) (P49840 2-483 limits assumed): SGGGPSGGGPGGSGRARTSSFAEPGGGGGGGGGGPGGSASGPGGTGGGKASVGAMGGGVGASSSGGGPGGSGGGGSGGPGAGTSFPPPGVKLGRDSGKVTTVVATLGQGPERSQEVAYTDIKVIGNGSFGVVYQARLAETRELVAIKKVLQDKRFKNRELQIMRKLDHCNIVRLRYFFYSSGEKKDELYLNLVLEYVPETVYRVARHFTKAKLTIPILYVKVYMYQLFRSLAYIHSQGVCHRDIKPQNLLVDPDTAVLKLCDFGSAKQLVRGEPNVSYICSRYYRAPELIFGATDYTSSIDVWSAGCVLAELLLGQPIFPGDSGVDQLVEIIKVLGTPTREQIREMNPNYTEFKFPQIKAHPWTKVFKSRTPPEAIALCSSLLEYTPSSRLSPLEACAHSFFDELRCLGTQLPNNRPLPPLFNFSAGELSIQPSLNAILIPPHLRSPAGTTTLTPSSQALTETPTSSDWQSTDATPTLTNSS
Method in brief: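 Single-point kinome-wide KINOMEscan binding panel, test compound at 1 μM, run by the provider's standard protocol.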

[4] = test system: Serine/threonine-protein kinase B-raf (Homo sapiens), P15056 [V600E]; assay: Binding affinity to human partial length BRAF V600E mutant (S429 to E741 residues) expressed in mammalian expression system assessed as residual binding level at 1 uM by Kinomescan method relative to control
Sequence of Serine/threonine-protein kinase B-raf (Homo sapiens), P15056 [V600E] (P15056 whole entry V600E, the tested form may be a part): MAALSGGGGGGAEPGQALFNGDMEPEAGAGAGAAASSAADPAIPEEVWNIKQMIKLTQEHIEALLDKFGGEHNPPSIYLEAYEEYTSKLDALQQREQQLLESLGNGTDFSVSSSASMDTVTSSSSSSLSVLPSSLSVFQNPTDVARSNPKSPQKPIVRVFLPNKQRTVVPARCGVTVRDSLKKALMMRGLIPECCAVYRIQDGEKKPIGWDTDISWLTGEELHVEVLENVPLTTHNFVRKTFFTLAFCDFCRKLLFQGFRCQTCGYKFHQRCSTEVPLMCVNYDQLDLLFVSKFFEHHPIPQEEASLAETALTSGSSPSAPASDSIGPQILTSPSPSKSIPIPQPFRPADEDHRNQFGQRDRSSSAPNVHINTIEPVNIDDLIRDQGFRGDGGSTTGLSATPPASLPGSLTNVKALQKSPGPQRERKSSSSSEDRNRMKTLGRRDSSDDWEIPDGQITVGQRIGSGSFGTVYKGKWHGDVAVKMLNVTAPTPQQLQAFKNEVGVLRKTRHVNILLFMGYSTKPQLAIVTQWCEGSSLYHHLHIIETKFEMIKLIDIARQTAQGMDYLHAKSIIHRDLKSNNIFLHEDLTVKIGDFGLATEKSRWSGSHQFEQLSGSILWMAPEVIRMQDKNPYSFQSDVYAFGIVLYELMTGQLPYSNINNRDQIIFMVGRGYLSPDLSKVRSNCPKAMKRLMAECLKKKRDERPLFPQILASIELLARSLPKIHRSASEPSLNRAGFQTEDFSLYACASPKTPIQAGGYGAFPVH

[5] = molecular target: Activin receptor type-1B (Homo sapiens) (UniProt P36896); assay: Binding affinity to wild-type human ACVR1B (S187 to I505 residues) expressed in bacterial expression system assessed as residual binding level at 1 uM by Kinomescan method relative to control
[6] = molecular target: Macrophage colony-stimulating factor 1 receptor (Homo sapiens) (UniProt P07333); assay: Binding affinity to wild-type human partial length CSF1R (I564 to S939 residues) expressed in bacterial expression system assessed as residual binding level at 1 uM by Kinomescan method relative to control
[7] = molecular target: Tyrosine-protein kinase JAK1 (Homo sapiens) (UniProt P23458); assay: Binding affinity to wild-type human partial length JAK1 JH1 catalytic domain (V856 to K1154 residues) expressed in bacterial expression system assessed as residual binding level at 1 uM by Kinomescan method relative to control
[8] = molecular target: Interleukin-1 receptor-associated kinase 4 (Homo sapiens) (UniProt Q9NWZ3); assay: Binding affinity to wild-type human partial length IRAK4 (M1 to S460 residues) expressed in mammalian expression system assessed as residual binding level at 1 uM by Kinomescan method relative to control
Sequence of Interleukin-1 receptor-associated kinase 4 (Homo sapiens) (Q9NWZ3 whole entry, the tested form may be a part): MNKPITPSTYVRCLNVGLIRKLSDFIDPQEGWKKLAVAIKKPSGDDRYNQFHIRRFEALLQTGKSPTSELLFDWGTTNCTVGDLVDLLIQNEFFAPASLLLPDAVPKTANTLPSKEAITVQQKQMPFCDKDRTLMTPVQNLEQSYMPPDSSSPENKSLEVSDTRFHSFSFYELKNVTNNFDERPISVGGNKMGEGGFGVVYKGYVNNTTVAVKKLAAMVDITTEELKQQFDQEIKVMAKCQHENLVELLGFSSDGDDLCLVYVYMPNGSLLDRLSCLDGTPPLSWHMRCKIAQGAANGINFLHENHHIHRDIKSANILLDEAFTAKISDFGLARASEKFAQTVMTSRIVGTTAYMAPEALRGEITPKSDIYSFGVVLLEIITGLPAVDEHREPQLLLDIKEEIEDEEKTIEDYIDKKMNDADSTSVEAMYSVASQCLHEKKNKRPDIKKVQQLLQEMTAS

[9] = test system: Tyrosine-protein kinase ABL1 (Homo sapiens), P00519 [Q252H]; assay: Binding affinity to human phosphorylated ABL1 Q252H mutant expressed in mammalian expression system assessed as residual binding level at 1 uM by Kinomescan method relative to control
Method in brief: (§1)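 Kinome-wide selectivity panel run by the KINOMEscan method, with the test compound at a single concentration of 1 μM. Wild-type and mutant kinases were profiled in the same screen.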

[10] = Metabolic stability in dog liver microsomes assessed as parent compound remaining at 1 uM after 30 mins in presence of NADPH by LC/MS/MS analysis; format: ADME, Canis lupus familiaris, Microsome; conditions: read-out: Stability
Method in brief: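 Compound at 1 μM final with 0.5 mg/mL microsomal protein in 100 mM phosphate buffer pH 7.4 at 37 °C, started by adding an NADPH-regenerating system. Reactions were quenched with cold acetonitrile at 0 and 30 min and spun down. Supernatant was analysed by LC-MS/MS. The 0-min sample, quenched before NADPH addition, was set as 100%, and percent parent remaining came from peak areas.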

[11] = test system: Hepatocyte growth factor receptor (Homo sapiens), P08581 [M1250T]; assay: Binding affinity to human partial length MET M1250T mutant (D1010 to S1367 residues) expressed in bacterial expression system assessed as residual binding level at 1 uM by Kinomescan method relative to control; method in brief: as §1
[12] = molecular target: Wee1-like protein kinase 2 (Homo sapiens) (UniProt P0C1S8); assay: Binding affinity to wild-type human partial length WEE2 (M204 to K492 residues) expressed in bacterial expression system assessed as residual binding level at 1 uM by Kinomescan method relative to control
Sequence of Wee1-like protein kinase 2 (Homo sapiens) (P0C1S8 whole entry, looked up, the tested form may be a part): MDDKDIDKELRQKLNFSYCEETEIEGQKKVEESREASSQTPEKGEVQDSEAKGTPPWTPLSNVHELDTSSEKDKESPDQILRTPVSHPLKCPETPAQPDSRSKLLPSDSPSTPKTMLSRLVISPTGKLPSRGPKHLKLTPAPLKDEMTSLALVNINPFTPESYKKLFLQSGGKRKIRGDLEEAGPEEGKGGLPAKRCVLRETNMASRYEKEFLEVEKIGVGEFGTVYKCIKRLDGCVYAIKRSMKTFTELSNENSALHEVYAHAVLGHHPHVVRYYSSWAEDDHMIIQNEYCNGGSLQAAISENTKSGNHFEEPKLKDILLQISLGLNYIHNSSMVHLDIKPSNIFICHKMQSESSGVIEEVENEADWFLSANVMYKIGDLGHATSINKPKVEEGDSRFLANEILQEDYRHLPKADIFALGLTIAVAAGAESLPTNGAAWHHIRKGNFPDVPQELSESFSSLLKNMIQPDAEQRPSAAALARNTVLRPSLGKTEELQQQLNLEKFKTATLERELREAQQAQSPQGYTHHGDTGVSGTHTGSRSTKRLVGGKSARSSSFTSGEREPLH

[13] = molecular target: Serine/threonine-protein kinase 33 (Homo sapiens) (UniProt Q9BYT3); assay: Binding affinity to wild-type human full length STK33 (M1 to L514 residues) expressed in bacterial expression system assessed as residual binding level at 1 uM by Kinomescan method relative to control
Sequence of Serine/threonine-protein kinase 33 (Homo sapiens) (Q9BYT3 whole entry, looked up, the tested form may be a part): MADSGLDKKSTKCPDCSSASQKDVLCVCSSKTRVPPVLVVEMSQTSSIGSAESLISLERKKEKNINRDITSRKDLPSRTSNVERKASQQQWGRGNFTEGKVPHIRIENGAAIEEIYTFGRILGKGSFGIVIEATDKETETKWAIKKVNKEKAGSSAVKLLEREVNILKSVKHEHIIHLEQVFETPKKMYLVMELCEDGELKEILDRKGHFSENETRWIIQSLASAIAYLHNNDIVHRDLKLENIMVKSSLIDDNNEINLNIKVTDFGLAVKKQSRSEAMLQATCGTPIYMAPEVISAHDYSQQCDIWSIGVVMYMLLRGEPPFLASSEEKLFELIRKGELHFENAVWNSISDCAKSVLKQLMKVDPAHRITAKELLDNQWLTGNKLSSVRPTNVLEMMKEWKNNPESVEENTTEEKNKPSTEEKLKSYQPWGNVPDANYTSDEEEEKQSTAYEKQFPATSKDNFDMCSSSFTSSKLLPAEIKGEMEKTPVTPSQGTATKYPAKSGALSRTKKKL

[14] = molecular target: Serine/threonine-protein kinase LATS1 (Homo sapiens) (UniProt O95835); assay: Binding affinity to wild-type human partial length LATS1 (Q678 to V1130 residues) expressed in bacterial expression system assessed as residual binding level at 1 uM by Kinomescan method relative to control
[15] = molecular target: Serine/threonine-protein kinase MRCK beta (Homo sapiens) (UniProt Q9Y5S2); assay: Binding affinity to wild-type human partial length MRCKB (L56 to S417 residues) expressed in bacterial expression system assessed as residual binding level at 1 uM by Kinomescan method relative to control
[16] = molecular target: Myotonin-protein kinase (Homo sapiens) (UniProt Q09013); assay: Binding affinity to wild-type human partial length DMPK (V47 to V415 residues) expressed in bacterial expression system assessed as residual binding level at 1 uM by Kinomescan method relative to control
[17] = molecular target: Homeodomain-interacting protein kinase 1 (Homo sapiens) (UniProt Q86Z02); assay: Binding affinity to wild-type human partial length HIPK1 (M146 to I555 residues) expressed in mammalian expression system assessed as residual binding level at 1 uM by Kinomescan method relative to control
[18] = molecular target: Mast/stem cell growth factor receptor Kit (Homo sapiens) (UniProt P10721); assay: Binding affinity to wild-type human partial length autoinhibited KIT (Y545 to D952 residues) expressed in mammalian expression system assessed as residual binding level at 1 uM by Kinomescan method relative to control
Sequence of Mast/stem cell growth factor receptor Kit (Homo sapiens) (P10721 whole entry, the tested form may be a part): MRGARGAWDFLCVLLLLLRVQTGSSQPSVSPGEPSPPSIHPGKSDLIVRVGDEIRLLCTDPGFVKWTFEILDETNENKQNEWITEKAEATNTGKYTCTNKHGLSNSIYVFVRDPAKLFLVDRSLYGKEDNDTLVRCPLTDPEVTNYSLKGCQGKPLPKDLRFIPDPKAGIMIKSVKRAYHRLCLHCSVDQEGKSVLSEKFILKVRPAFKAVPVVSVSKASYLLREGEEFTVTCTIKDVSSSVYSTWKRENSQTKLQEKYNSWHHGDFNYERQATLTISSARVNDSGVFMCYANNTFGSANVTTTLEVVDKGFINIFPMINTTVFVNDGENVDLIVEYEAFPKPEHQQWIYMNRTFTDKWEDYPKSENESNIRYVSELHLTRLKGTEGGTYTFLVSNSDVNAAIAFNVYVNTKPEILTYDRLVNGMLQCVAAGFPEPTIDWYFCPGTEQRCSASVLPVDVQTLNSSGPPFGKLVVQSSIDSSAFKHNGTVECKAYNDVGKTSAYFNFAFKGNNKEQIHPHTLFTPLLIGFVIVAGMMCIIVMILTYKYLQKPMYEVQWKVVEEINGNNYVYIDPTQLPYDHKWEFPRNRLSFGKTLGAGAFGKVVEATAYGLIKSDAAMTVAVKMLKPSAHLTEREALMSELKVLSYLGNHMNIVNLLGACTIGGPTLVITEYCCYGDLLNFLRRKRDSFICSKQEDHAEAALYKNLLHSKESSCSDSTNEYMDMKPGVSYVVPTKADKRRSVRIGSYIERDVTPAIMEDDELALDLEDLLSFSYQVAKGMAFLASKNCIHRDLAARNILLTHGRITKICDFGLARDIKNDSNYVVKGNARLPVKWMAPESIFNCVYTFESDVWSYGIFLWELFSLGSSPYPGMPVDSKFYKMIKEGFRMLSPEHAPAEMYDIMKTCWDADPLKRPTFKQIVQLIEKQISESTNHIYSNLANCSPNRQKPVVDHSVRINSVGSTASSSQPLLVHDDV

[19] = molecular target: Serine/threonine-protein kinase 32C (Homo sapiens) (UniProt Q86UX6); assay: Binding affinity to wild-type human partial length YANK3 (M68 to G486 residues) expressed in bacterial expression system assessed as residual binding level at 1 uM by Kinomescan method relative to control
Sequence of Serine/threonine-protein kinase 32C (Homo sapiens) (Q86UX6 whole entry, the tested form may be a part): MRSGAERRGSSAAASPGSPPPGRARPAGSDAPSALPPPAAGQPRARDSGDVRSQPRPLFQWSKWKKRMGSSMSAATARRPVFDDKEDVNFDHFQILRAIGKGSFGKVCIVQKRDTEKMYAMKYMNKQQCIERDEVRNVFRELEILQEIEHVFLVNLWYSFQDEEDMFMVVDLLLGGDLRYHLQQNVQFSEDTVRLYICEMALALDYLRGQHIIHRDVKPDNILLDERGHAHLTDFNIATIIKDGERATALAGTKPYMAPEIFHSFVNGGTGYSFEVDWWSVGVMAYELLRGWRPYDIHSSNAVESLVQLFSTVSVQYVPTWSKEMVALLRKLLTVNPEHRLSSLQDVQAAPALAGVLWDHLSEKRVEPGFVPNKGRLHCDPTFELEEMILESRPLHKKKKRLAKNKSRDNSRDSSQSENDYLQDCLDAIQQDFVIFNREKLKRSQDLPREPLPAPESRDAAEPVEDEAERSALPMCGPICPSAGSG

[20] = molecular target: Serine/threonine-protein kinase 17A (Homo sapiens) (UniProt Q9UEE5); assay: Binding affinity to wild-type human partial length DRAK1 (R32 to E363 residues) expressed in bacterial expression system assessed as residual binding level at 1 uM by Kinomescan method relative to control
[21] = AUClast in mouse at 10 mg/kg, po; format: ADME, organism-based; parameters: dose 10 mg/kg, time 0 - last, route oral; conditions: in vivo
[22] = molecular target: Serine/threonine-protein kinase SIK1 (Homo sapiens) (UniProt P57059); assay: Binding affinity to wild-type human partial length SIK (M1 to Y304 residues) expressed in bacterial expression system assessed as residual binding level at 1 uM by Kinomescan method relative to control
[23] = molecular target: Serine/threonine-protein kinase ULK1 (Homo sapiens) (UniProt O75385); assay: Binding affinity to wild-type human partial length ULK1 (M1 to T309 residues) expressed in mammalian expression system assessed as residual binding level at 1 uM by Kinomescan method relative to control

Sequence of Ribosomal protein S6 kinase alpha-1 (Homo sapiens) (Q15418 whole entry, the tested form may be a part): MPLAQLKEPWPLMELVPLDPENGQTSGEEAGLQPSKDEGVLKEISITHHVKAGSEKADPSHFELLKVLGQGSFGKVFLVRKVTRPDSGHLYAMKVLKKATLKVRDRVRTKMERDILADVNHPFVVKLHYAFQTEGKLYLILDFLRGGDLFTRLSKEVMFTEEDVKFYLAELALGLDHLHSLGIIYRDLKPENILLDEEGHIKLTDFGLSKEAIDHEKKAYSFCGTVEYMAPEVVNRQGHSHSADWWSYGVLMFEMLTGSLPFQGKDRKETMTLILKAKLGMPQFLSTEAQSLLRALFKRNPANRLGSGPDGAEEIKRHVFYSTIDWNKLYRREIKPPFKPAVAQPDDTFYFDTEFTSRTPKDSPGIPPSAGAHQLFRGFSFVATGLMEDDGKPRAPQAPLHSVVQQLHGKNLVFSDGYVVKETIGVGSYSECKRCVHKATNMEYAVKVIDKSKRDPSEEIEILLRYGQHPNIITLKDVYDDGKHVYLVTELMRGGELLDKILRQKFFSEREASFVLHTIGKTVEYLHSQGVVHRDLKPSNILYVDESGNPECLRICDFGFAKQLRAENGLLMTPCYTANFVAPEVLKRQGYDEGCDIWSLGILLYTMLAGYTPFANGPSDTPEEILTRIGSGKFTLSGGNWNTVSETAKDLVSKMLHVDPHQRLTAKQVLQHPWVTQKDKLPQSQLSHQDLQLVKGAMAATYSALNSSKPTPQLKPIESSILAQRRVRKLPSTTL

C=CC(=O)Nc1cc(Nc2ncc(Cl)c(Nc3ccccc3S(=O)(=O)C(C)C)n2)c(OC)cc1N(C)CCN(C)C
Activity [1]: 4.3%
Activity [2]: 3.2%
Activity [3]: 99%
Activity [4]: 88%
Activity [5]: 16%
Activity [6]: 26%
Activity [7]: 78%
Activity [8]: 96%
Activity [9]: 2.8%
remaining at 0.5 h, 1 µM [10]: 17%
Activity [11]: 14%
Activity [12]: 93%
Activity [13]: 2%
Activity [14]: 82%
Activity [15]: 100%
Activity [16]: 91%
Activity [17]: 57%
Activity [18]: 66%
Activity [19]: 13%
Activity [20]: 83%
AUC(0-t) [21]: 1550 ng·h/mL
Activity [22]: 67%
Activity [23]: 0.3%
